Assay [1] concerns Staphylococcus aureus. The experiment in a line: Antibacterial activity against methicillin-resistant Staphylococcus aureus JCSC 4788 by micro dilution susceptibility test. In kind it is functional. In short, it runs like this:
(§1)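 Microbroth dilution MIC in Mueller–Hinton broth following CLSI guidelines, vancomycin as positive control; resazurin added as visible growth indicator. Assays run at least in triplicate.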

The test system of assay [2] is Staphylococcus aureus. Briefly: Antibacterial activity against Staphylococcus aureus ATCC 6538 by micro dilution susceptibility test. In kind it is functional. In a few lines: as §1
In assay [3] the test system is Staphylococcus aureus. Briefly: Induction of membrane disruption in methicillin-resistant Staphylococcus aureus JCSC 4788 assessed as increase in fluorescence intensity at 0.25 to 8 ug/ml measured after 3 hrs by SYTOX green dye based fluorescence assay. In kind it is functional, organism-based. In a few lines: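 Exponential-phase MRSA JCSC 4788 washed and set to OD620 0.4 in 0.85% NaCl, exposed to serial compound concentrations for 3 h, then 3 μM SYTOX Green for 20 min. Fluorescence read at ex 504/em 523 nm with melittin as positive control and vancomycin as comparator; mean ± SD, n = 3.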

The next assay has as its system Salmonella typhi. Briefly: Antibacterial activity against Salmonella typhi CMCC 44102 by micro dilution susceptibility test. In kind it is functional, Salmonella enterica subsp. enterica serovar Typhi. The settings on record: Salmonella enterica. In a few lines:
as §1

In another assay the test system is Bacillus cereus. Briefly: Antibacterial activity against Bacillus cereus ATCC 10876 by micro dilution susceptibility test. In kind it is functional. In a few lines: (§2)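 Microbroth dilution MIC in Mueller–Hinton broth following CLSI guidelines, with vancomycin as positive control; assays run at least in triplicate.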
Assay [4] deals with Staphylococcus aureus. The experiment in a line: Antibacterial activity against methicillin-resistant Staphylococcus aureus JCSC 4788 in Balb/c mouse skin infection model assessed as reduction in skin ulcer formation at 40 ug administered as single dose via intradermal route measured 3 to 8 days post-infection. In kind it is functional, organism-based. In short, it runs like this:
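Female BALB/c mice (18–20 g) injected intradermally in abdominal skin with 0.1 mL of MRSA JCSC 4788 (1×10^8 CFU) mixed with a single 40 μg dose in DMSO; DMSO-vehicle controls. Body weight and lesion size recorded daily for 11 days, ulcers imaged at 3 and 8 days; n = 6, mean ± SD.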

For a further assay, the system named is Enterococcus faecalis. Briefly: Antibacterial activity against Enterococcus faecalis ATCC 29212 by micro dilution susceptibility test. In kind it is functional. In short, it runs like this: as §2
For another assay, the system named is Escherichia coli. Briefly: Antibacterial activity against Escherichia coli ATCC 8739 by micro dilution susceptibility test. In kind it is functional. In short, it runs like this:
as §2

A further assay relates to Candida albicans. The experiment in a line: Antibacterial activity against Candida albicans ATCC 10231 by micro dilution susceptibility test. In kind it is functional. In a few lines:
as §2

In assay [5] the test system is Paenibacillus polymyxa. The experiment in a line: Antibacterial activity against Bacillus polymyxa GIM 1.467 by micro dilution susceptibility test. In kind it is functional. In a few lines: as §2
For a further assay, the system named is Enterococcus faecium. The experiment in a line: Antibacterial activity against vancomycin-resistant Enterococcus faecium by micro dilution susceptibility test. In kind it is functional. In a few lines: as §1
Assay [6] has as its system Staphylococcus epidermidis. The experiment in a line: Antibacterial activity against Staphylococcus epidermidis ATCC 12228 by micro dilution susceptibility test. In kind it is functional. In short, it runs like this:
as §2

The subject of another assay is Cutibacterium acnes. The experiment in a line: Antibacterial activity against Propionicibacterium acnes ATCC 6919 by micro dilution susceptibility test. In kind it is functional. In short, it runs like this: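 Microbroth dilution MIC in Mueller–Hinton broth following CLSI guidelines; […]; resazurin added as visible growth indicator; vancomycin positive control; at least triplicate.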

For a further assay, the system named is Shigella dysenteriae. Briefly: Antibacterial activity against Shigella dysenteriae CMCC 51252 by micro dilution susceptibility test. In kind it is functional. In a few lines: as §1
The subject of assay [7] is Paenibacillus polymyxa. Briefly: Antibacterial activity against Bacillus polymyxa ATCC 842 by micro dilution susceptibility test. In kind it is functional. In a few lines: as §2

Broadly, the MIC is the lowest concentration found to suppress growth. A lower MIC goes with inhibition by little substance.

Converted amounts (≈) assume the structure as drawn. The source made the active and inactive calls. The rule behind the calls is not given here.

For `CC(C)CC1C2=C(Oc3c(C(=O)Cc4ccccc4)c(O)cc(O)c31)C(C)(C)C(=O)C(C)(C)C2=O` (configuration not stated), the minimum inhibitory concentration (MIC) in the assay on Staphylococcus aureus [1] and with Staphylococcus aureus [2] was 4 µg/mL (≈ 8.39 µM) each time.
Regarding `CCC(=O)c1c(O)cc(O)c2c1OC1=C(C(=O)C(C)(C)C(=O)C1(C)C)C2CC(C)C` (configuration not stated), the minimal inhibitory concentration (MIC) against Staphylococcus aureus [1] and against Staphylococcus aureus [2] was 2 µg/mL (≈ 4.83 µM) each time.
For `CC(C)CC1C2=C(Oc3c(C(=O)CCc4ccccc4)c(O)cc(O)c31)C(C)(C)C(=O)C(C)(C)C2=O` (configuration not stated), the MIC against Staphylococcus aureus [1] and against Staphylococcus aureus [2] was 2 µg/mL (≈ 4.08 µM) each time.
`CC(C)CC1C2=C(Oc3c(C(=O)C4CCCCC4)c(O)cc(O)c31)C(C)(C)C(=O)C(C)(C)C2=O` (configuration not stated): the results for the MIC in the assay on Staphylococcus aureus [1] and against Staphylococcus aureus [2] were 4 µg/mL (≈ 8.54 µM) and 2 µg/mL (≈ 4.27 µM), respectively.
Turning to `CCCCCCCCC(=O)c1c(O)cc(O)c2c1OC1=C(C(=O)C(C)(C)C(=O)C1(C)C)C2CC(C)C` (configuration not stated), the MIC in the assay with Staphylococcus aureus [1] is 0.5 µg/mL (≈ 1 µM); in the assay with Staphylococcus aureus [2], 0.25 µg/mL (≈ 0.501 µM).
As for `CC[C@H](C)[C@H](NC(=O)CN)C(=O)NCC(=O)N[C@@H](C)C(=O)N[C@H](C(=O)N[C@@H](CC(C)C)C(=O)N[C@@H](CCCCN)C(=O)N[C@H](C(=O)N[C@@H](CC(C)C)C(=O)N[C@H](C(=O)N[C@H](C(=O)NCC(=O)N[C@@H](CC(C)C)C(=O)N1CCC[C@H]1C(=O)N[C@@H](C)C(=O)N[C@@H](CC(C)C)C(=O)N[C@H](C(=O)N[C@@H](CO)C(=O)N[C@@H](Cc1c[nH]c2ccccc12)C(=O)N[C@H](C(=O)N[C@@H](CCCCN)C(=O)N[C@@H](CCCNC(=N)N)C(=O)N[C@@H](CCCCN)C(=O)N[C@@H](CCCNC(=N)N)C(=O)N[C@@H](CCC(N)=O)C(=O)N[C@@H](CCC(N)=O)C(N)=O)[C@@H](C)CC)[C@@H](C)CC)[C@@H](C)O)[C@@H](C)O)C(C)C)C(C)C`, the outcome in the assay with Staphylococcus aureus [3] was Active.
On to `CCCCCCCCCCCCCC(=O)c1c(O)cc(O)c2c1OC1=C(C(=O)C(C)(C)C(=O)C1(C)C)C2CC(C)C` (configuration not stated), for which the MIC in the assay with Staphylococcus aureus [1] came to 256 µg/mL (≈ 450 µM); against Staphylococcus aureus [2] it was 128 µg/mL (≈ 225 µM).
For the compound `CC(C)CC1C2=C(Oc3cc(O)cc(O)c31)C(C)(C)C(=O)C(C)(C)C2=O` (configuration not stated), the results for the MIC against Staphylococcus aureus [1] and in the assay with Staphylococcus aureus [2] were 256 µg/mL (≈ 714 µM) and over 256 µg/mL, respectively.
In the case of `CN[C@H](CC(C)C)C(=O)N[C@H]1C(=O)N[C@@H](CC(N)=O)C(=O)N[C@H]2C(=O)N[C@H]3C(=O)N[C@H](C(=O)N[C@H](C(=O)O)c4cc(O)cc(O)c4-c4cc3ccc4O)[C@H](O)c3ccc(c(Cl)c3)Oc3cc2cc(c3O[C@@H]2O[C@H](CO)[C@@H](O)[C@H](O)[C@H]2O[C@H]2C[C@](C)(N)[C@H](O)[C@H](C)O2)Oc2ccc(cc2Cl)[C@H]1O` [VANCOMYCIN], the MIC in the assay with Salmonella typhi is over 32 µg/mL; against Bacillus cereus, 0.5 µg/mL (≈ 0.345 µM); against Enterococcus faecalis, 0.5 µg/mL (≈ 0.345 µM); in the assay with Escherichia coli, over 32 µg/mL; in the assay on Candida albicans, over 32 µg/mL; in the assay on Paenibacillus polymyxa [5] it was over 32 µg/mL. Further, the MIC against Enterococcus faecium was over 32 µg/mL; against Staphylococcus aureus [2] it was 0.5 to 1 µg/mL (≈ 0.345 to 0.69 µM); in assay [6], 0.5 µg/mL (≈ 0.345 µM); against Cutibacterium acnes it was 0.5 µg/mL (≈ 0.345 µM); with Shigella dysenteriae, over 32 µg/mL; in the assay on Paenibacillus polymyxa [7], over 32 µg/mL. In addition, the result in the assay with Staphylococcus aureus [4] was Active. Further, in the assay on Staphylococcus aureus [3], the outcome was inactive.
For the compound `CCCCCC(=O)c1c(O)cc(O)c2c1OC1=C(C(=O)C(C)(C)C(=O)C1(C)C)C2CC(C)C` (configuration not stated), the MIC in the assay on Staphylococcus aureus [1] and against Staphylococcus aureus [2] was 0.5 µg/mL (≈ 1.1 µM) in each case.
On to `CCCCCCC(=O)c1c(O)cc(O)c2c1OC1=C(C(=O)C(C)(C)C(=O)C1(C)C)C2CC(C)C` (configuration not stated), for which the MIC is 0.5 µg/mL (≈ 1.06 µM) with Staphylococcus aureus [1] and 0.25 µg/mL (≈ 0.531 µM) against Staphylococcus aureus [2].
Turning to `CC(C)CC1C2=C(Oc3c(C=O)c(O)cc(O)c31)C(C)(C)C(=O)C(C)(C)C2=O` (configuration not stated), the MIC against Staphylococcus aureus [1] and against Staphylococcus aureus [2] was 128 µg/mL (≈ 331 µM) in each case.
As for `CCCC(=O)c1c(O)cc(O)c2c1OC1=C(C(=O)C(C)(C)C(=O)C1(C)C)C2CC(C)C` (configuration not stated), the MIC against Staphylococcus aureus [1] and in the assay with Staphylococcus aureus [2] was 2 µg/mL (≈ 4.67 µM) each time.
